mHtt clearance: mutant huntingtin protein clearance. HeLa Exon1htt(103Q)mCFP, aggregate imaging; zero = plate's median compound well. inhibition, % at 1.5 µM. actives 0.42% (n = 47,000);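 active = inhibition of aggregate fluorescence above about 70%, also judged a hit by eye on the cell image, limit read from the data, passing the limit was not always enough; inconclusive = no rule stated for this call; inactive = not judged a hit on image review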;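 note: cells exposed to compound for three days before fixation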
D1 allo mod: allosteric modulators of human D1 dopamine receptor | actives 5.9% (n = 58,000) | B-score at 10 µM | HEK293 D1, CRE-luciferase, dopamine EC30 potentiation; actives deviate in either direction | AID 641;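 active = luminescence count or its row- and column-corrected plate score outside the 99.7% band of the plate's sample wells, on either side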
Target sequence (P21728 whole entry, looked up): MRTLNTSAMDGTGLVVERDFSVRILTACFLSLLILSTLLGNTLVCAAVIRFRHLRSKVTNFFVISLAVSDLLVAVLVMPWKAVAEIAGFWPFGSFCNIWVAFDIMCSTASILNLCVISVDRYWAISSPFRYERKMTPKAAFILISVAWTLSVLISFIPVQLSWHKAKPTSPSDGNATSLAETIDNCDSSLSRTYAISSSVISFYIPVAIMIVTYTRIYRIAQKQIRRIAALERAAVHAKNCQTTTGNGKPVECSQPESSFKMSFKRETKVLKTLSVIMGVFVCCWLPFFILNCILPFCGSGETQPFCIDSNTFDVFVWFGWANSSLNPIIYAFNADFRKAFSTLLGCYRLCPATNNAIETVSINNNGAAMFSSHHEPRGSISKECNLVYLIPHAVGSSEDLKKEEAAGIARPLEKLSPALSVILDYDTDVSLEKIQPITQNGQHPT
HEK293 NFkB inh: lowers PMA/ionomycin-induced NF-kB signal in HEK293 cells | HEK-293 NF-kB luciferase reporter, luminescence | inhibition, % at 3 µM | actives 0.21% (n = 62,000) | AID 465;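 active = inhibition above the mean of all tested compounds plus 3 SD, cut at about 40% in these data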;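 note: 0% = stimulated DMSO wells and 100% = 10 µM reference inhibitor 5653914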
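Material: HEK-293 cells with stable firefly luciferase reporter driven by four HIV NF-kB elements / Also added: PMA plus ionomycin mix as NF-kB-activating stimulus / Compound dosing: 3 µM once, 0.30% DMSO / Times: 1 h pretreatment, 16 h stimulation, 37 °C / Signal: luminescence / Evaluation: per-plate % inhibition versus controls / Benchmarks: DMSO and 10 µM reference inhibitor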
M1 antag: blocks the rat M1 muscarinic receptor response to acetylcholine | P08482 | actives 3.4% (n = 64,000) | CHO-M1 cells, Fluo-4 calcium, ACh EC80 antagonist mode; active compounds read low | B-score at 10 µM;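 active = calcium fluorescence response, raw or row-and-column corrected B-score, differing from the plate sample mean either way at a set confidence level, mostly lower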
Jurkat tox 60K: cytotoxic compounds reducing Jurkat cell viability; AID 463; Jurkat E6.1 viability, ATP luminescence, 48 h; actives 1.2% (n = 56,000); inhibition, % at 4 µM;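 active = inhibition above the mean inhibition of all tested compounds plus 3 SD, cut at about 28% in these data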
M1 agonist: agonists of M1 muscarinic receptor; actives 3% (n = 64,000); AID 626; CHO-M1 cells, Fluo-4 calcium fluorescence, agonist mode; active compounds read high; B-score at 10 µM;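 active = fluorescence rise, raw or as B-score row- and column-corrected plate score, outside the 99.7% band of its plate's samples, either direction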
D1 mod confirm: confirmation of human D1 dopamine receptor allosteric modulators; HEK293 D1 CRE-luciferase, dopamine EC30 potentiation; active compounds read high; actives 88% (n = 2,200); shares compounds with D1 allo mod; luminescence at 10 µM;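 active = luminescence in either of two replicates above the same-plate mean plus 3 SD of the low-dose dopamine control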
D1 no dopamine: secondary test of D1 modulators: activity without dopamine; HEK293 D1 CRE-luciferase, luminescence, no dopamine; active compounds read high; luminescence at 10 µM; shares compounds with D1 allo mod; AID 646; actives 0.8% (n = 1,900); in the data active = luminescence above about 3900
Isoprot counter: isoproterenol response counter-screen activity for D1 modulators. HEK293 D1 CRE-luciferase, isoproterenol EC30 counter-screen; active compounds read high. actives 63% (n = 2,200). AID 647. shares compounds with D1 allo mod. luminescence at 10 µM;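 active = luminescence in either replicate above plate mean of wells with a partly effective reference agonist dose plus 3 SD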;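 note: isoproterenol raises cAMP through native beta-adrenoceptor Gs so signal bypasses D1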
Starred values were filed as active, the others as inactive; u = inconclusive; x = not tested or not shown. Rows were chosen to be rich in hits. Some 9.5% of all compounds tested hit in one or more screens of this group.

SMILES | mHtt clearance | D1 allo mod | HEK293 NFkB inh | M1 antag | Jurkat tox 60K | M1 agonist | D1 mod confirm | D1 no dopamine | Isoprot counter
CCOc1ccc(N(CC(=O)N2CCN(c3ccccc3)CC2)S(=O)(=O)c2c(C)noc2C)cc1 | x | -0.091 | 2 | 0.18 | -3 | -0.11 | x | x | x
COc1ccc2[nH]c(=O)c(CN(Cc3cccs3)Cc3nnnn3C(C)(C)C)cc2c1 | x | 5.3* | 13 | -0.59 | 1 | -0.34 | 7020* | 1520 | 2408
CCOC(=O)N1CCC(NC(=O)Cn2nc(Cc3ccncc3)c3ccccc3c2=O)CC1 | 24 | 4.3* | 3 | 0.06 | -11 | -0.059 | 6112 | 1664 | 3988
CSc1nnc(-c2cccs2)n1-c1ccccc1 | -22 | 3.7* | 21 | 0.44 | 0 | 0.62 | 17328* | 1712 | 3412*
O=C(CSc1nnc(-c2ccco2)n1CC1CCCO1)c1ccc(F)cc1 (stereo unspecified) | -62 | 0.12 | 13 | x | -2 | x | x | x | x
S=c1[nH]nc(-c2cc3ccccc3o2)n1Cc1ccccc1 | 14 | x | x | x | x | x | x | x | x
CCOC(=O)c1cn(-c2ccccc2)nc1-c1cccnc1 | x | 23* | -3 | x | 3 | x | 27848* | 1528 | 4840*
Cc1cccc(NC(=O)Cn2c(=O)n(Cc3ccco3)c(=N)c3c4c(sc32)COC(C)(C)C4)c1 | x | 8.9* | 14 | 1.4 | 8 | 0.22 | 6860* | 1656 | 3256*
O=C(CSc1nnc2ccccn12)Nc1ccccc1C(=O)NC1CC1 | x | x | 18 | 0.4 | 5 | 1.1 | x | x | x
N#C/C(=C/c1ccc(N2CCOCC2)o1)c1ccc(Br)cc1 | -44 | x | x | x | x | x | x | x | x
N#Cc1nc(-c2ccccc2Cl)oc1NCC1CCCO1 (stereo unspecified) | x | 5.7* | 0 | -0.057 | 11 | -1.4 | 10656* | 1604 | 3572*
Cc1ccc(N2C(=O)c3ccc(C(=O)N4CCOCC4)cc3C2=O)cc1C | 11 | x | x | x | x | x | x | x | x
CCC(=O)N1CCc2cc(S(=O)(=O)NCCC(=O)NC3CCCc4ccccc43)ccc21 (stereo unspecified) | x | 3.8* | 10 | 0.76 | 4 | 0.18 | 8544* | 1768 | 2752
Cc1ccc(Cn2ccc(NC(=O)c3cc(CC(C)C)on3)n2)cc1 | x | -0.25 | 25 | -0.6 | -9 | 0.34 | x | x | x
CCCn1c2ccccc2c2nc3ccccc3nc21 | x | 5.7* | 0 | 0.41 | -1 | 1.1 | 12892* | 1720 | 3272*
COc1cccc(N2C(=O)C3ON(c4ccccc4)C(c4cccs4)C3C2=O)c1 (stereo unspecified) | -26 | 15* | 17 | -0.4 | 6 | 0.11 | 6168* | 1676 | 3028
Clc1ccc(Cn2ncc3c(N4CCCCC4)ncnc32)c(Cl)c1 | -16 | -0.38 | 0 | -0.53 | 0 | -0.58 | x | x | x
c1ccc(COc2ccc(Oc3nc(N4CCCCC4)nc(N4CCOCC4)n3)nn2)cc1 | x | 9.2* | 33 | -0.088 | 7 | 0.24 | 15844* | 1888 | 5164*
Cc1ccc(C(=O)C(OC(=O)CNC(=O)c2ccc(Cl)cc2)c2ccccc2)cc1 (stereo unspecified) | -9 | x | x | x | x | x | x | x | x
Cc1nnc2c(NC(C)C)nc3ccccc3n12 | 23 | 16* | x | 0.0062 | x | -0.025 | 12020* | 1592 | 3848*
Cc1cc(SCC(=O)N2CCC(c3noc4ccc(F)cc34)CC2)nc2ccccc12 | 10 | 3.7* | 20 | -0.69 | 3 | -0.44 | 6804* | 1500 | 2672
CC1(C)CC(=O)C(CCC(=O)c2ccccc2)C(C)(C)N1 (stereo unspecified) | x | 4.7* | 16 | -0.023 | 4 | -0.64 | 4348 | 1672 | 2280
COc1ccccc1C1/C(=C(\O)c2c(C)nc3c(C)cccn23)C(=O)C(=O)N1CCCN(C)C (stereo unspecified) | -22 | -0.14 | -1 | 0.37 | -10 | -0.31 | x | x | x
CCOC(=O)c1ccc(Oc2nc(NC)nc(SC)n2)cc1 | -76 | 8* | 9 | 0.23 | 8 | -0.48 | 17796* | 1848 | 3272
Cc1cc(F)ccc1S(=O)(=O)Nc1c(C)n(C)n(-c2ccccc2)c1=O | 5 | 5* | 8 | -0.18 | -4 | -0.42 | 5280 | 1740 | 2536
SMILES | mHtt clearance | D1 allo mod | HEK293 NFkB inh | M1 antag | Jurkat tox 60K | M1 agonist | D1 mod confirm | D1 no dopamine | Isoprot counter
CCOC(=O)C1=C(C)NC(=O)NC1c1ccc(OC(=O)c2ccco2)c(OC)c1 (stereo unspecified) | x | 0.64 | 5 | 0.12 | -4 | -0.64 | x | x | x
COC(=O)c1oc2ccc(Br)cc2c1-n1cccc1 | -31 | 8.3* | 9 | -0.39 | 1 | -0.087 | 6260* | 1564 | 3084*
O=C(O)c1ccc(NC(=O)C2(c3ccccc3)CCOCC2)cc1 | 17 | -0.26 | -12 | -0.14 | 0 | 0.027 | x | x | x
Cc1cc(C)n(-c2nc(C)nc(NCc3ccccc3)n2)n1 | -28 | 6.7* | x | 0.6 | x | -0.55 | 14476* | 1636 | 3492*
NC(=O)c1cnn2c(C(F)(F)F)cc(-c3ccc(F)cc3)nc12 | x | 2.5* | 15 | 0.17 | -2 | 0.26 | 10756* | 1664 | 4224*
CCCCn1c2nc3ccccc3nc2c2c(=O)n(CC(C)C)cnc21 | x | x | x | -1.5 | x | 0.098 | x | x | x
Cc1cn(C2OC(COC(=O)c3ccccc3)C(OC(=O)c3ccccc3)C2OC(=O)c2ccccc2)c(=O)[nH]c1=O (stereo unspecified) | -25 | x | x | x | x | x | x | x | x
CC1Oc2ccccc2N(CC(=O)NCCc2ccccc2)C1=O (stereo unspecified) | x | 0.13 | -2 | -2.2 | 7 | 0 | x | x | x
c1ccc2sc(SCc3ccc(-c4nnco4)cc3)nc2c1 | 10 | -0.45 | -18 | -0.17 | 7 | -0.01 | x | x | x
CC1CCCN(c2nc3c(c(=O)[nH]c(=O)n3C)n2CCCc2ccccc2)C1 (stereo unspecified) | x | x | x | -0.039 | x | 3.7 | x | x | x
COc1ccc(CCNc2nnc(Sc3nnnn3-c3ccccc3)s2)cc1OC | 1 | 5.3* | 13 | -0.0014 | 99* | -0.069 | 10264* | 1392 | 3060
COC(=O)c1cc(OC)c(OC)cc1NC(=O)c1ccc(OC)c(OC)c1 | 29 | x | x | x | x | x | x | x | x
CCOC(=O)N1CCC(NC(=O)c2ccc(CS(=O)(=O)c3ccc(OC)cc3)o2)CC1 | 24 | 0 | 12 | -0.38 | 13 | -0.85 | x | x | x
Cn1nnnc1SCC(=O)Nc1c(Cl)cccc1Cl | -40 | -0.44 | 15 | 0.24 | 0 | 0.51 | x | x | x
C=CCOC(=O)C1=C(C)Nc2nnnn2C1c1cc(OC)ccc1OC (stereo unspecified) | x | -0.47 | 4 | 0.48 | 4 | -0.069 | x | x | x
Cn1c(=O)c2c(nc(SCCCC#N)n2Cc2ccccc2F)n(C)c1=O | -18 | 5.2* | 12 | -0.29 | 5 | 0.15 | 15976* | 1696 | 3228
O=C(CCc1nc(-c2ccccc2F)no1)Nc1ccc(Oc2ccccc2)cc1 | -49 | 8.6* | 22 | -0.8 | 19 | -0.56 | 4944 | 1544 | 2592
